# How the values were obtained:
# Mus musculus [1] = test: Toxicity in C3H mouse allografted with mouse Gardner lymphosarcoma assessed as lethality at 0.40 mg/kg, ip administered daily for 8 to 10 days; assay type: organism-based; design: dose 0.4 mg/kg, route intraperitoneal; settings: in vivo, 0.4 mg/kg
# How it was run: (§1)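 Tumor-bearing mice given sulfate salts ip daily for 8–10 days; values are the average of one or more tests. Toxic means lethal to ≥5 of 10 animals per group.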
# [2] = Antitumor activity against mouse Gardner lymphosarcoma allografted in C3H mouse assessed as tumor growth inhibition at 0.05 mg/kg, ip administered daily for 8 to 10 days; assay type: functional; settings: route intraperitoneal, read-out: TGI
# How it was run: (§2)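 Gardner lymphosarcoma in C3H mice; sulfate salts unless noted, given ip daily for 8–10 days, treatment starting 8 days after tumor implantation. Tumor growth inhibition scored as –, 0–25%; +, 26–50%; ++, 51–75%; +++, 76–100%; T, lethal to ≥5 of 10 animals per group. Average of one or more tests.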
# [3] = Antitumor activity against mouse Gardner lymphosarcoma allografted in C3H mouse assessed as tumor growth inhibition at 0.10 mg/kg, ip administered daily for 8 to 10 days; assay type: functional; settings: route intraperitoneal, read-out: TGI; how it was run: as §2
# Mus musculus [4] = test: Toxicity in C3H mouse allografted with mouse Gardner lymphosarcoma assessed as lethality at 0.20 mg/kg, ip administered daily for 8 to 10 days; assay type: organism-based; design: dose 0.2 mg/kg, route intraperitoneal; settings: in vivo, 0.2 mg/kg; how it was run: as §1
# [5] = Antitumor activity against mouse Gardner lymphosarcoma allografted in C3H mouse assessed as tumor growth inhibition at 0.30 mg/kg, ip administered daily for 8 to 10 days; assay type: functional; settings: route intraperitoneal, read-out: TGI; how it was run: as §2
# [6] = Antitumor activity against mouse Gardner lymphosarcoma allografted in C3H mouse assessed as tumor growth inhibition at 0.40 mg/kg, ip administered daily for 8 to 10 days; assay type: functional; settings: route intraperitoneal, read-out: TGI; how it was run: as §2
# B16 [7] = test: Antitumor activity against mouse B16 cells allografted in C57BL/6 mouse assessed as prolongation of host survival at 0.90 mg/kg, ip administered on days 1,5 and 9; assay type: functional; settings: route intraperitoneal
# How it was run: (§3)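 B16 melanoma cells (10⁶ inoculum) implanted ip in C57BL/6 mice; groups of 10. Sulfate salts unless noted, given ip on days 1, 5 and 9. Single test. Survival prolongation is expressed as percent versus controls, with survivors counted on day 60. Toxic means deaths of ≥5 of 10 animals before the first control death.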
# [8] = Antitumor activity against mouse Gardner lymphosarcoma allografted in C3H mouse assessed as tumor growth inhibition at 0.20 mg/kg, ip administered daily for 8 to 10 days; assay type: functional; settings: route intraperitoneal, read-out: TGI; how it was run: as §2
# B16 [9] = test: Antitumor activity against mouse B16 cells allografted in C57BL/6 mouse assessed as prolongation of host survival at 0.60 mg/kg, ip administered on days 1,5 and 9; assay type: functional; settings: route intraperitoneal; how it was run: as §3
# Mus musculus [10] = test: Toxicity in C57BL/6 mouse allografted with mouse B16 cells assessed as animal death at 1.20 mg/kg, ip administered on days 1,5 and 9; assay type: organism-based; design: dose 1.2 mg/kg, route intraperitoneal; settings: in vivo, 1.2 mg/kg; how it was run: as §3
# P388/VCR [11] = test: Antitumor activity against mouse P388/VCR cells allografted in B6D2F1 mouse assessed as increase in host lifespan at 1.20 mg/kg, ip administered on days 1, 5 and 9; assay type: functional; settings: dose 1.2 mg/kg; route intraperitoneal
# How it was run: (§4)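 P388/VCR leukemia in groups of 10 B6D2F1 mice, run at Lilly using the cell strain received from NCI. Sulfate salts given ip on days 1, 5 and 9. Read-out is percent increase in lifespan.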
# P388/VCR [12] = test: Antitumor activity against mouse P388/VCR cells allografted in B6D2F1 mouse assessed as increase in host lifespan at 0.90 mg/kg, ip administered on days 1, 5 and 9; assay type: functional; settings: dose 0.9 mg/kg; route intraperitoneal; how it was run: as §4
# CHO [13] = test: Mitotic arrest in CHO cells assessed as increase in cell accumulation at 0.02 ug/ml; assay type: functional, Cricetulus griseus
# How it was run: (§5)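 Chinese hamster ovary cells in tissue culture, scored for mitotic arrest as increase in cells in mitotic arrest over control: +++, 40–50%; ++, 15–40%; +, 10–15%; ±, 7–10%; –, 3–7%. Cytotoxicity noted separately.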
# P388/VCR [14] = test: Antitumor activity against mouse P388/VCR cells allografted in B6D2F1 mouse assessed as increase in host lifespan at 0.60 mg/kg, ip administered on days 1, 5 and 9; assay type: functional; settings: dose 0.6 mg/kg; route intraperitoneal; how it was run: as §4
# CHO [15] = test: Mitotic arrest in CHO cells assessed as increase in cell accumulation at 0.002 ug/ml; assay type: functional, Cricetulus griseus; how it was run: as §5
# CHO [16] = test: Mitotic arrest in CHO cells assessed as increase in cell accumulation at 0.2 ug/ml; assay type: functional, Cricetulus griseus; how it was run: as §5
# Mus musculus [17] = test: Toxicity in C3H mouse allografted with mouse Gardner lymphosarcoma assessed as lethality at 0.5 mg/kg, ip administered daily for 8 to 10 days; assay type: organism-based; design: dose 0.5 mg/kg, route intraperitoneal; settings: in vivo; how it was run: as §1
# [18] = Antitumor activity against mouse P1534 cells allografted in DBA2 mouse assessed as tumor growth inhibition at 0.20 mg/kg, ip administered daily for 8 to 10 days; assay type: functional; settings: route intraperitoneal, read-out: TGI
# How it was run: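 P1534(J) leukemia implanted sc in DBA2 mice; sulfate salts dosed ip daily for 8–10 days. Growth inhibition scored –, 0–25%; +, 26–50%; ++, 51–75%; +++, 76–100%; T, lethal to ≥5 of 10 animals per group. Average of one or more tests.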
# [19] = Antitumor activity against mouse Gardner lymphosarcoma allografted in C3H mouse assessed as tumor growth inhibition at 0.5 mg/kg, ip administered daily for 8 to 10 days; assay type: functional; settings: route intraperitoneal, read-out: TGI; how it was run: as §2
# [20] = Antitumor activity against mouse Gardner lymphosarcoma allografted in C3H mouse assessed as tumor growth inhibition at 0.25 mg/kg, ip administered daily for 8 to 10 days; assay type: functional; settings: route intraperitoneal, read-out: TGI; how it was run: as §2
# [21] = Antitumor activity against mouse Gardner lymphosarcoma allografted in C3H mouse assessed as tumor growth inhibition at 0.125 mg/kg, ip administered daily for 8 to 10 days; assay type: functional; settings: route intraperitoneal, read-out: TGI; how it was run: as §2
SMILES,Activity (Mus musculus [1]),inhibition in vivo at 0.1 mg/kg [3],survival at 0.9 mg/kg (B16 [7]),inhibition in vivo at 0.2 mg/kg [8],survival at 0.6 mg/kg (B16 [9]),Activity (Mus musculus [10]),also measured
C=CC(=O)OCCNC(=O)[C@@]1(O)[C@H](O)[C@]2(CC)C=CCN3CC[C@@]4(c5cc([C@@]6(C(=O)OC)C[C@@H]7CN(CCc8c6[nH]c6ccccc86)C[C@](O)(CC)C7)c(OC)cc5N(C)[C@@H]14)[C@@H]32,Toxic,76%,,,,,inhibition in vivo at 0.05 mg/kg [2]: 51%; Activity (Mus musculus [4]): Toxic
CC[C@]1(O)C[C@H]2CN(CCc3c([nH]c4ccccc34)[C@@](C(=O)OC)(c3cc4c(cc3OC)N(C)[C@H]3[C@@](O)(C(=O)NCCS)[C@H](O)[C@]5(CC)C=CCN6CC[C@]43[C@@H]65)C2)C1.O=S(=O)(O)O,,0%,141%,26%,170%,Toxic,inhibition in vivo at 0.3 mg/kg [5]: 51%; inhibition in vivo at 0.4 mg/kg [6]: 76%
CC[C@]1(O)C[C@H]2CN(CCc3c([nH]c4ccccc34)[C@@](C(=O)OC)(c3cc4c(cc3OC)N(C)[C@H]3[C@@](O)(C(=O)NCCSC)[C@H](O)[C@]5(CC)C=CCN6CC[C@]43[C@@H]65)C2)C1.O=S(=O)(O)O,Toxic,0%,58%,0%,163%,Toxic,Activity (P388/VCR [11]): 6%; Activity (P388/VCR [12]): 42%; Activity (CHO [13]): 15%; Activity (P388/VCR [14]): 20%; Activity (CHO [15]): 3%; Activity (CHO [16]): 15%
CC[C@]1(O)C[C@H]2CN(CCc3c([nH]c4ccccc34)[C@@](C(=O)OC)(c3cc4c(cc3OC)N(C)[C@H]3[C@@](O)(C(=O)NCCCSC)[C@H](O)[C@]5(CC)C=CCN6CC[C@]43[C@@H]65)C2)C1.O=S(=O)(O)O,Toxic,0%,141%,0%,101%,Toxic,
CC[C@]1(O)C[C@H]2CN(CCc3c([nH]c4ccccc34)[C@@](C(=O)OC)(c3cc4c(cc3OC)N(C)[C@H]3[C@@](O)(C(N)=O)[C@H](OC(C)=O)[C@]5(CC)C=CCN6CC[C@]43[C@@H]65)C2)C1.O=S(=O)(O)O,,,,,,,Activity (Mus musculus [17]): Toxic; Activity (CHO [13]): 15%; Activity (CHO [15]): 3%; Activity (CHO [16]): 40%
CC[C@]1(O)C[C@H]2CN(CCc3c([nH]c4ccccc34)[C@@](C(=O)OC)(c3cc4c(cc3OC)N(C)[C@H]3[C@@](O)(C(=O)NC)[C@H](OC(C)=O)[C@]5(CC)C=CCN6CC[C@]43[C@@H]65)C2)C1.O=S(=O)(O)O,,,,,,,Activity (Mus musculus [17]): Toxic; inhibition in vivo at 0.2 mg/kg [18]: 51%
CC[C@]1(O)C[C@H]2CN(CCc3c([nH]c4ccccc34)[C@@](C(=O)OC)(c3cc4c(cc3OC)N(C)[C@H]3[C@@](O)(C(=O)NCCNC(C)=O)[C@H](OC(C)=O)[C@]5(CC)C=CCN6CC[C@]43[C@@H]65)C2)C1,,,,,,,inhibition in vivo at 0.5 mg/kg [19]: 76%; inhibition in vivo at 0.25 mg/kg [20]: 51%; inhibition in vivo at 0.125 mg/kg [21]: 0%

# Reference: ChEMBL document CHEMBL3227917, “Structure-activity relationships of dimeric Catharanthus alkaloids. 2. Experimental antitumor activities of N-substituted deacetylvinblastine amide (vindesine) sulfates” (J Med Chem, 1979)
